The source made the active and inactive calls. The rule behind the calls is not given here.
Legend:
A-431 = assay: Antiproliferative activity against human A431 cells overexpressing wild-type EGFR after 72 hrs by MTT assay; type: functional, cell-based; settings: A-431, 72 h
NCI-H1975 = assay: Antiproliferative activity against human NCI-H1975 cells expressing L858R/T790M mutant EGFR after 72 hrs by MTT assay; type: functional, cell-based; settings: NCI-H1975, 72 h
[1] = biological target: T1, Epidermal growth factor receptor (Homo sapiens, UniProt P00533); assay: Inhibition of wild type human EGFR preincubated for 5 mins followed by ATP addition for 30 mins by HTRF assay
[2] = biological target: Epidermal growth factor receptor (Homo sapiens, UniProt P00533, L858R); assay: Inhibition of recombinant human EGFR L858R mutant expressed in baculovirus infected insect cells preincubated for 5 mins followed by ATP addition for 30 mins by HTRF assay
In short: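 Purchased EGFR L858R kinase and substrate were preincubated with compound for 5 min in enzymatic buffer. ATP was then added to start the reaction, which ran 30 min at room temperature. It was stopped with EDTA-containing detection reagents, and HTRF detection ran for 1 h. IC50 was fitted from the dose-response data as the mean of three independent experiments.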

HepG2 = assay: Cytotoxicity against human HepG2 cells assessed as cell growth inhibition after 72 hrs by MTT assay; type: ADME, cell-based; settings: HepG2, 72 h
A549 = assay: Cytotoxicity against human A549 cells assessed as cell growth inhibition after 72 hrs by MTT assay; type: ADME, cell-based; settings: A549, 72 h
[3] = biological target: Epidermal growth factor receptor (Homo sapiens, UniProt P00533, T790M); assay: Inhibition of EGFR T790M mutant (unknown origin) preincubated for 5 mins followed by ATP addition for 30 mins by HTRF assay; type: protein assay
[4] = Chemical stability of the compound assessed as compound remaining at 1 uM at pH 7.4 after 24 hrs by HPLC-HRMS method; type: physicochemical; settings: buffer, read-out: Stability
In short: (§1)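 Buffers were 0.2 M PBS at pH 7.4, 9.0 or 10.0, held at 37 °C. Compound stock was made in CH3CN, then diluted into pre-warmed buffer. Aliquots taken at regular time points were injected directly into LC-TOF MS, and percentage of parent compound remaining was read out.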

[5] = Chemical stability of the compound assessed as compound remaining at 1 uM at pH 10 after 24 hrs by HPLC-HRMS method; type: physicochemical; settings: buffer, read-out: Stability; in short: as §1
[6] = Chemical stability of the compound assessed as compound remaining at 1 uM at pH 9 after 24 hrs by HPLC-HRMS method; type: physicochemical; settings: buffer, read-out: Stability; in short: as §1
[7] = biological target: T1, Epidermal growth factor receptor; assay: Inhibition of EGF-induced EGFR phosphorylation in human A431 cells at 1 uM preincubated for 1 hr followed by EGF addition for 15 mins by Western blot analysis; type: cell-based; settings: A-431
In short: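 A431 cells (5 x 10^5/well) were seeded overnight. They were exposed to 1 µM compound for 1 h at 37 °C, then immediately given EGF (20 ng/ml) for 15 min. Whole-cell lysates were made in Tris/NaCl/EDTA/SDS/deoxycholate/NP-40 buffer with aprotinin and PMSF, then cleared at 4 °C. Equal protein was run on SDS-PAGE and blotted for EGFR, p-EGFR and β-actin, with ECL detection.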

[8] = biological target: T1, Epidermal growth factor receptor; assay: Inhibition of EGF-induced EGFR phosphorylation in human A431 cells at 1 uM preincubated for 1 hr followed by compound washout for 5 hrs and subsequent EGF addition for 15 mins by Western blot analysis; type: cell-based; settings: A-431
In short: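 A431 cells (5 x 10^5/well) were seeded overnight and treated with 1 µM compound for 1 h at 37 °C. Cells were washed 10 times with fresh medium over 5 h, then stimulated with EGF (20 ng/ml) for 15 min. Lysates were made in RIPA-type buffer with protease inhibitors, and equal protein was immunoblotted for EGFR, p-EGFR and β-actin, with ECL detection.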

Sequence of Epidermal growth factor receptor (Homo sapiens, UniProt P00533, L858R) (P00533 25-1210 L858R limits assumed): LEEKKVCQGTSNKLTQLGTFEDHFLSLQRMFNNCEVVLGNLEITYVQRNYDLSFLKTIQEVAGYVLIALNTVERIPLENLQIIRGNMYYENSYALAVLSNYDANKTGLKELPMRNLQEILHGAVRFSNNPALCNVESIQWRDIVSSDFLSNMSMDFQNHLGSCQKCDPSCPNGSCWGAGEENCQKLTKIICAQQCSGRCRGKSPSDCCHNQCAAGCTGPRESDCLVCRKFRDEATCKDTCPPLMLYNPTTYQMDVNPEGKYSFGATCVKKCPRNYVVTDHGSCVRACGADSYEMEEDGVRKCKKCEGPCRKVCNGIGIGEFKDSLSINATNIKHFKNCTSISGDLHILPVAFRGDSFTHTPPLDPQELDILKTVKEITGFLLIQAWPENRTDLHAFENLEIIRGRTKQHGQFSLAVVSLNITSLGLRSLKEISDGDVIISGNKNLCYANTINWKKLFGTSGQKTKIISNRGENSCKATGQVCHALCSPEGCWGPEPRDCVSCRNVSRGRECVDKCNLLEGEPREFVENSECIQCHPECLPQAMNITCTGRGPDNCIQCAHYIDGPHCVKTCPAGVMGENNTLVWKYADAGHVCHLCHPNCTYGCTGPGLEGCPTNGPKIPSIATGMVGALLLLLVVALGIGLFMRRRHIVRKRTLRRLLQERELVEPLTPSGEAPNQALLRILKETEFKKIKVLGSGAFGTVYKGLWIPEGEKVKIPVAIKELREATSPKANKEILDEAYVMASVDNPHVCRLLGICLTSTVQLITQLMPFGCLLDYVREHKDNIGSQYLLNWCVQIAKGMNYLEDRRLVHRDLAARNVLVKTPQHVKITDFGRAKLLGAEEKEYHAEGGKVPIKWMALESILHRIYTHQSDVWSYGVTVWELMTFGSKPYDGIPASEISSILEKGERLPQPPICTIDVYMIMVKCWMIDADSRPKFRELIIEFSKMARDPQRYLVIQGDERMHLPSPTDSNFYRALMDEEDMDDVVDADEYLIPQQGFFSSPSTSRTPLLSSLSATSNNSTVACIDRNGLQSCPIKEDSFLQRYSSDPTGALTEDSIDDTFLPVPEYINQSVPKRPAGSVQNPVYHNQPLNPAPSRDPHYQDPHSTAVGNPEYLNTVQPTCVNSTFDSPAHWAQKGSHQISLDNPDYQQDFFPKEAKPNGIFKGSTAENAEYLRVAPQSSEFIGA
T1 sequence (P00533 whole entry): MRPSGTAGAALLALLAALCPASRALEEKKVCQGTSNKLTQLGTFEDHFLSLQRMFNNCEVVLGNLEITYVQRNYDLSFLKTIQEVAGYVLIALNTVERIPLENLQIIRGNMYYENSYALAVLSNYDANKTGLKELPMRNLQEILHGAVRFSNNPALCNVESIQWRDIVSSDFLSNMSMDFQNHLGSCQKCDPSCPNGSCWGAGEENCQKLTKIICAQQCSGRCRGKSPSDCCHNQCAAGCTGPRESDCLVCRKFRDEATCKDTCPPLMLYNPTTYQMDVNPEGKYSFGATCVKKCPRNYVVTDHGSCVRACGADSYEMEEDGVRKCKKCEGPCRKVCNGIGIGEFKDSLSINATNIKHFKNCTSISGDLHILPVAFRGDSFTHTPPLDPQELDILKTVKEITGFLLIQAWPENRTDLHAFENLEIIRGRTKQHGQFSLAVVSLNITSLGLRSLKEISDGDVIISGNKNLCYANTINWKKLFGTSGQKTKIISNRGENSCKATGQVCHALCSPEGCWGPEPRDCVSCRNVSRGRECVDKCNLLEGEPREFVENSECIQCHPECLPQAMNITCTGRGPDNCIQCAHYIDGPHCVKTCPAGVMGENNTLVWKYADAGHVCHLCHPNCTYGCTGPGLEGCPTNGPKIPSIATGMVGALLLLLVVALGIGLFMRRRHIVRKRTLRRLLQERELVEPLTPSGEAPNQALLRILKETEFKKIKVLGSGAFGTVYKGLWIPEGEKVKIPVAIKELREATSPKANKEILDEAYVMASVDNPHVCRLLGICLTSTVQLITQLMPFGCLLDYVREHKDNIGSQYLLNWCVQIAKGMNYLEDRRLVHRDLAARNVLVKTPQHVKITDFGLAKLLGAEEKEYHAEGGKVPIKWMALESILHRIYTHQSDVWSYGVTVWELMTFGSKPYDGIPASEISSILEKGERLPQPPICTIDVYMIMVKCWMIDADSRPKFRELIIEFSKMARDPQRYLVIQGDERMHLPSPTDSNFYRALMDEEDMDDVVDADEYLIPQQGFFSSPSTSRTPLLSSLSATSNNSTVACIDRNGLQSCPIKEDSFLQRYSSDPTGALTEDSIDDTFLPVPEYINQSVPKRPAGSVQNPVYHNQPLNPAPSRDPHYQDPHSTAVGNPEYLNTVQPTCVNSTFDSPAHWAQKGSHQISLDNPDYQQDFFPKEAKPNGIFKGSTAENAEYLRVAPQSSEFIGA
Sequence of Epidermal growth factor receptor (Homo sapiens, UniProt P00533, T790M) (P00533 25-1210 T790M limits assumed): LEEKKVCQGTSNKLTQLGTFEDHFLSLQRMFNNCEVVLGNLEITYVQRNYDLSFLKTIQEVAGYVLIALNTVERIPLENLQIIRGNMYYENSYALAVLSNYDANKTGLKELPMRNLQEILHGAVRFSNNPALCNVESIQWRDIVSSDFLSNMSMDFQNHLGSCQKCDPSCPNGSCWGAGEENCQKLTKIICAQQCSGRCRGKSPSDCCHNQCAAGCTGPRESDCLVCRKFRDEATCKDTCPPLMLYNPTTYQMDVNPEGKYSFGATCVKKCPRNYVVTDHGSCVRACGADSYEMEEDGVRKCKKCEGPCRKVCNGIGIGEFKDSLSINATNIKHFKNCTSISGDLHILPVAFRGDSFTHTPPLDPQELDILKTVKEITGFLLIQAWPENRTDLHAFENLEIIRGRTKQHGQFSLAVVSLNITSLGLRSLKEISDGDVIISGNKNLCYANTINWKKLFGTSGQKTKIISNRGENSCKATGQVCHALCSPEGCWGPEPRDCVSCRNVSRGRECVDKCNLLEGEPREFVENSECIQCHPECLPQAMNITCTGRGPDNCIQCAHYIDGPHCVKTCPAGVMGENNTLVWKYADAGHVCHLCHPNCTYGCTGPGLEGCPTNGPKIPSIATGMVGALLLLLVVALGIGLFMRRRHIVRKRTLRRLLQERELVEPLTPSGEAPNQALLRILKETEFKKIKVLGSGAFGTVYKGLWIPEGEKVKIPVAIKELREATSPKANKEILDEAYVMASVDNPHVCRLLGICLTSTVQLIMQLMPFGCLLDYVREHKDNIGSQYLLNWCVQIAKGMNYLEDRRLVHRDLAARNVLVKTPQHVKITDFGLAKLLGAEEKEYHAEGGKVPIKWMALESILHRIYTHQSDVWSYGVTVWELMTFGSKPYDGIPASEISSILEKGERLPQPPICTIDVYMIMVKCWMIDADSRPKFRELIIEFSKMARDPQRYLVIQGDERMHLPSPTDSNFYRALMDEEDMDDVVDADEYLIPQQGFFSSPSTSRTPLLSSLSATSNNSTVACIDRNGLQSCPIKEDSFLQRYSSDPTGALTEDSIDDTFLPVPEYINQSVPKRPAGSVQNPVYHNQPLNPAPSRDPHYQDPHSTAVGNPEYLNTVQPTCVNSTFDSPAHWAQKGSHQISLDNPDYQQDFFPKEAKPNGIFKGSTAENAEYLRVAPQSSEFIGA

Row | SMILES | IC50 (A-431) | IC50 (NCI-H1975) | IC50 [1] | IC50 [2] | IC50 [3] | further results
1 | O=C1N[C@H](C(=O)Nc2cc3c(Nc4ccc(F)c(Cl)c4)ncnc3cc2O[C@H]2CCOC2)CO1 | 22.8 µM | 9.33 µM | – | – | – | –
2 | COc1ccc(Nc2ncnc3cc(OC)c(NC(=O)[C@@H]4COC(=O)N4)cc23)cc1 | 34.9 µM | 10 µM | – | – | – | –
3 | CN1CCC(COc2cc3ncnc(Nc4ccc(F)c(Cl)c4F)c3cc2NC(=O)[C@H]2COC(=O)N2)CC1 | 5.3 µM | 13.5 µM | – | – | – | –
4 | COc1cc2ncnc(Nc3cccc(C(F)(F)F)c3)c2cc1NC(=O)[C@@H]1COC(=O)N1 | 13.5 µM | 10.8 µM | – | – | – | –
5 | CN1CCC(COc2cc3ncnc(Nc4ccc(F)c(Cl)c4F)c3cc2NC(=O)[C@@H]2COC(=O)N2)CC1 | 2.43 µM | 21.1 µM | – | – | – | –
6 | O=C1N[C@@H](C(=O)Nc2cc3c(Nc4ccc(F)c(Cl)c4)ncnc3cc2OCCCN2CCOCC2)CO1 | > 50 µM | 37.2 µM | – | – | – | –
7 | COc1cc2ncnc(Nc3ccc(F)c(Cl)c3)c2cc1NC(=O)[C@H]1NC(=O)O[C@@H]1C | 8.65 µM | 8.98 µM | 0.00198 µM | 0.00035 µM | 0.0402 µM | IC50 (HepG2): > 50 µM; IC50 (A549): > 50 µM
8 | CCOc1cc2ncnc(Nc3ccc(OCC4CC4)c(Cl)c3)c2cc1NC(=O)[C@@H]1COC(=O)N1 | 5.05 µM | 5.08 µM | 0.0378 µM | 0.0521 µM | 0.0808 µM | IC50 (HepG2): > 100 µM; IC50 (A549): 28.9 µM
9 | O=C1N[C@@H](C(=O)Nc2cc3c(Nc4ccc(F)c(Cl)c4)ncnc3cc2O[C@H]2CCOC2)CO1 | 11 µM | > 50 µM | – | – | – | –
10 | CCOc1cc2ncnc(Nc3ccc(OCc4cccc(F)c4)c(Cl)c3)c2cc1NC(=O)[C@H]1NC(=O)O[C@@H]1C | 3.36 µM | 4.28 µM | 0.00257 µM | 0.012 µM | 0.295 µM | IC50 (HepG2): 30.8 µM; IC50 (A549): 32.9 µM
11 | CCOc1cc2ncnc(N[C@@H](C)c3ccccc3)c2cc1NC(=O)[C@@H]1COC(=O)N1 | 16.9 µM | 15.3 µM | 0.00552 µM | 0.00071 µM | > 1 µM | –
12 | CCOc1cc2ncnc(Nc3ccc(OCc4cccc(F)c4)c(Cl)c3)c2cc1NC(=O)[C@H]1COC(=O)N1 | 4.15 µM | 4.75 µM | 0.00119 µM | 0.00549 µM | 0.111 µM | IC50 (HepG2): > 100 µM; IC50 (A549): > 50 µM
13 | COCCOc1cc2ncnc(Nc3ccc(F)c(Cl)c3)c2cc1NC(=O)[C@@H]1COC(=O)N1 | 25.9 µM | 22.1 µM | – | – | – | –
14 | CCOc1cc2ncnc(N[C@@H](C)c3ccccc3)c2cc1NC(=O)[C@H]1COC(=O)N1 | 15 µM | 4.95 µM | – | – | – | –
15 | CN1CCOC[C@@H]1COc1cc2ncnc(Nc3ccc(F)c(Cl)c3)c2cc1NC(=O)[C@@H]1COC(=O)N1 | 18.7 µM | 7.4 µM | – | – | – | –
16 | CCOc1cc2ncnc(Nc3ccc(OCc4ccccn4)c(Cl)c3)c2cc1NC(=O)[C@@H]1COC(=O)N1 | > 50 µM | 23.3 µM | – | – | – | –

Row | SMILES | IC50 (A-431) | IC50 (NCI-H1975) | IC50 [1] | IC50 [2] | IC50 [3] | further results
17 | COCCOc1cc2ncnc(Nc3ccc(F)c(Cl)c3)c2cc1NC(=O)[C@H]1COC(=O)N1 | > 50 µM | > 50 µM | – | – | – | –
18 | COc1cc2ncnc(Nc3cccc(Br)c3)c2cc1NC(=O)[C@@H]1COC(=O)N1 | 7.25 µM | 9.08 µM | 0.00047 µM | 0.00038 µM | 0.126 µM | IC50 (HepG2): > 100 µM; IC50 (A549): > 50 µM
19 | COc1cc2ncnc(Nc3ccc(F)c(Cl)c3)c2cc1NC(=O)[C@@H]1COC(=O)N1 | 9.2 µM | 6.8 µM | 0.00106 µM | 0.00031 µM | 0.0263 µM | remaining at 24 h, 1 µM [4]: 97.1%; remaining at 24 h, 1 µM [5]: 85.8%; remaining at 24 h, 1 µM [6]: 89.9%; inhibition [7]: Active; IC50 (HepG2): > 100 µM; IC50 (A549): 14.9 µM; inhibition [8]: inactive
20 | CCOc1cc2ncnc(Nc3ccc(Oc4ccc(C)nc4)c(Cl)c3)c2cc1NC(=O)[C@@H]1COC(=O)N1 | 11.2 µM | 7.65 µM | – | – | – | –
21 | CCOc1cc2ncnc(Nc3ccc(OCc4ccccn4)c(Cl)c3)c2cc1NC(=O)[C@H]1COC(=O)N1 | > 50 µM | > 50 µM | – | – | – | –
22 | COc1cc2ncnc(Nc3ccc(F)c(Cl)c3)c2cc1NC(=O)[C@H]1COC(=O)N1 | 16.8 µM | 21.2 µM | – | – | – | –
23 | O=C1N[C@H](C(=O)Nc2cc3c(Nc4ccc(F)c(Cl)c4)ncnc3cc2OCCCN2CCOCC2)CO1 | 48.7 µM | 12.3 µM | 0.00454 µM | 0.00083 µM | 0.0587 µM | –
24 | O=C1N[C@H](C(=O)Nc2cc3c(Nc4ccc(F)c(Cl)c4)ncnc3cc2OCCN2CCCCC2)CO1 | 3.5 µM | 5.85 µM | 0.0255 µM | 0.00779 µM | 0.333 µM | IC50 (HepG2): > 50 µM; IC50 (A549): 42.9 µM
25 | COc1cc2ncnc(Nc3cccc(Br)c3)c2cc1NC(=O)[C@H]1COC(=O)N1 | 14.3 µM | 11.1 µM | – | – | – | –
26 | O=C1N[C@H](C(=O)Nc2cc3c(Nc4ccc(F)c(Cl)c4)ncnc3cc2OCC(F)(F)F)CO1 | 33.9 µM | > 50 µM | – | – | – | –
27 | CN1CC[C@H](Oc2cc3ncnc(Nc4ccc(F)c(Cl)c4)c3cc2NC(=O)[C@@H]2COC(=O)N2)C1 | 12.6 µM | 13.6 µM | – | – | – | –
28 | COc1cc2ncnc(Nc3ccc(F)c(Cl)c3)c2cc1NC(=O)[C@@H]1CCC(=O)N1 | 21.8 µM | > 50 µM | – | – | – | –
29 | CCOc1cc2ncnc(Nc3ccc(OCc4cccc(F)c4)c(Cl)c3)c2cc1NC(=O)[C@@H]1COC(=O)N1 | 3.89 µM | 3.87 µM | 0.00134 µM | 0.00562 µM | 0.0532 µM | IC50 (HepG2): > 50 µM; IC50 (A549): 11.6 µM
30 | CCOc1cc2ncnc(Nc3ccc4c(cnn4Cc4cccc(F)c4)c3)c2cc1NC(=O)[C@@H]1COC(=O)N1 | 10.8 µM | 10.5 µM | – | – | – | –
31 | CCOc1cc2ncnc(Nc3ccc4c(cnn4Cc4cccc(F)c4)c3)c2cc1NC(=O)[C@H]1COC(=O)N1 | 18.9 µM | > 50 µM | – | – | – | –
32 | CCOc1cc2ncnc(Nc3ccc(OCC4CC4)c(Cl)c3)c2cc1NC(=O)[C@H]1NC(=O)O[C@@H]1C | 7.35 µM | 12.7 µM | – | – | – | –
